The values below come from ChEMBL document CHEMBL4265955, “Synthesis and antiproliferative activity of podocarpane and totarane derivatives” (Eur J Med Chem, 2018).

Data set [1] deals with MCF7. The data set is described as follows: Antiproliferative activity against human MCF7 cells after 3 days by sulforhodamine B assay. Particulars: MCF7, 72 h. The class given is functional, cell-based. In outline: (§1)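 Cells grown in DMEM with 10% heat-inactivated FBS, penicillin-streptomycin and 2 mM L-glutamine at 37°C, 5% CO2. Seeded at 5 x 10^3 cells/cm², exposed 24 h later to increasing compound concentrations for 3 days. Fixed with cold 10% TCA, stained with 0.4% SRB, dye solubilized in 10 mM Tris pH 10.5, OD read at 492 nm. IC50 taken by linear interpolation of semilog dose-response curve; seven biological replicates, mean ± SEM.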
A general note: The SRB assay estimates cell density from bound dye.

Data set [2] concerns T84. Briefly: Antiproliferative activity against human T84 cells after 3 days by sulforhodamine B assay. The class given is functional, cell-based. The conditions noted are these: T84, 72 h. The essentials:
as §1

Data set [3] concerns A549. The data set is described as follows: Antiproliferative activity against human A549 cells after 3 days by sulforhodamine B assay. The class given is functional, cell-based. The conditions noted are these: A549, 72 h. In outline:
as §1

The test system of data set [4] is A549. The data set is described as follows: Induction of apoptosis in human A549 cells assessed as total apoptotic cells at IC50 after 24 hrs by Annexin-V-FITC/propidium iodide staining based flow cytometry (reference value: 13.2%). The class given is functional. (Flow cytometry measures light scatter and fluorescence of single cells or particles in a stream.)
In data set [5] the test system is A549. The data set is described as follows: Cell cycle arrest in human A549 cells assessed as accumulation at sub-G1 phase at IC50 after 48 hrs by propidium iodide staining based flow cytometry (reference value: 2.6%). The class given is functional.
The subject of data set [6] is A549. Briefly: Cell cycle arrest in human A549 cells assessed as accumulation at G0/G1 phase at IC50 after 24 hrs by propidium iodide staining based flow cytometry (reference value: 60.6%). The class given is functional.
Data set [7] concerns A549. The data set is described as follows: Cell cycle arrest in human A549 cells assessed as reduction in accumulation at S phase at IC50 after 48 hrs by propidium iodide staining based flow cytometry. The class given is functional.
Data set [8] has as its system A549. The data set is described as follows: Induction of apoptosis in human A549 cells assessed as increase in Bax to Bcl2 ratio at 0.5 to 1 times IC50 after 24 hrs Western blot analysis. The class given is functional, cell-based. In outline: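 A-549 seeded at 4 x 10^4 cells/cm², treated 24 h later at 0x, 0.5x or 1x IC50 for 24 h. Lysed in SDS sample buffer, proteins separated on 12% acrylamide gels and transferred to nitrocellulose. Blocked 1 h in 3% milk/1% BSA/0.5% Tween-20 in PBS. Probed overnight with mouse monoclonal anti-Bax or anti-Bcl-2, then HRP anti-mouse IgG.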

For data set [9], the system named is MCF7. The data set is described as follows: Potency index, ratio of 5-fluorouracil IC50 to test compound IC50 for human MCF7 cells. The class given is functional.
Data set [10] concerns T84. The data set is described as follows: Potency index, ratio of 5-fluorouracil IC50 to test compound IC50 for human T84 cells. The class given is functional.
Data set [11] deals with A549. The data set is described as follows: Cell cycle arrest in human A549 cells assessed as reduction in accumulation at G2/M phase at IC50 after 48 hrs by propidium iodide staining based flow cytometry. The class given is functional.
A short description of data set [12]: Cytotoxicity against human PBMC assessed as cell viability at 1 uM by MTT assay relative to control. The class given is cell-based. Particulars: PBMC (peripheral blood mononuclear cells), read-out: Activity. The essentials: (§2)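 PBMC isolated from healthy donor blood by Histopaque-1077 density gradient centrifugation. Cultured in RPMI-1640 with 20% FBS, penicillin-streptomycin and 2 mM glutamine at 37°C, 5% CO2. Exposed to increasing compound concentrations; viability of non-adherent cultures measured by MTT at 570 and 595 nm and expressed against untreated control cultures.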

Data set [13] is described as follows: Cytotoxicity against human PBMC assessed as cell viability at 2.5 uM by MTT assay relative to control. The class given is cell-based. Particulars: PBMC (peripheral blood mononuclear cells), read-out: Activity. In outline: as §2
Data set [14] has as its system A549. Briefly: Cell cycle arrest in human A549 cells assessed as accumulation at G2/M phase at IC50 after 24 hrs by propidium iodide staining based flow cytometry (reference value: 8.8%). The class given is functional.
The subject of data set [15] is A549. Briefly: Induction of apoptosis in human A549 cells assessed as viable cells at IC50 after 24 hrs by Annexin-V-FITC/propidium iodide staining based flow cytometry (reference value: 83.6%). The class given is functional.
The nature of data set [16]: Cytotoxicity against human PBMC assessed as cell viability at 5 uM by MTT assay relative to control. The class given is cell-based. Particulars: PBMC (peripheral blood mononuclear cells), read-out: Activity. The essentials: as §2
In general terms: Tetrazolium assays rely on reduction of a dye to a coloured formazan, in cell work by metabolically active cells.

For data set [17], the system named is A549. Briefly: Cell cycle arrest in human A549 cells assessed as reduction in accumulation at G1 phase at IC50 after 48 hrs by propidium iodide staining based flow cytometry. The class given is functional.
In data set [18] the test system is A549. Briefly: Potency index, ratio of 5-fluorouracil IC50 to test compound IC50 for human A549 cells. The class given is functional.
Data set [19] deals with PBMC. Briefly: Cytotoxicity against human PBMC assessed as reduction in cell viability at 10 uM by MTT assay relative to control. The class given is cell-based. The essentials:
as §2

Data set [20] concerns PBMC. Briefly: Cytotoxicity against human PBMC assessed as reduction in cell viability at 0.5 uM by MTT assay relative to control. The class given is cell-based. In outline:
(§3)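 PBMC isolated from healthy donor blood by density gradient centrifugation (Histopaque-1077), cultured in RPMI-1640 with 20% FBS, penicillin-streptomycin and 2 mM glutamine at 37°C, 5% CO2. Cells exposed to increasing compound concentrations for 3 days. Viability read by MTT at 570 and 595 nm and expressed versus untreated control cultures.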

The subject of data set [21] is PBMC. The data set is described as follows: Cytotoxicity against human PBMC assessed as reduction in cell viability at 0.5 to 10 uM by MTT assay. The class given is cell-based. In outline: as §3

A word on the IC50: it is the concentration that gives 50% inhibition.

Calls of active or inactive are those of the source. The rule behind the calls is not given here. A value given as a limit tells only on which side of the number the result lay.

Take `COC(=O)c1cc2c(cc1O)[C@@]1(C)CCC[C@](C)(C(=O)OC)[C@@H]1CC2`: the 50% inhibitory concentration (IC50) in data set [1] amounted to 21.7 µM; in [2], 20.7 µM; in data set [3], 17.2 µM.
On to `COC(=O)[C@@]1(C)CCC[C@]2(C)c3c(O)c(O)cc(C(C)C)c3CC[C@@H]12`, for which the Activity in data set [4] amounted to 44%; in [5] it was 70.1%; in data set [6], 53.7%; in data set [14], 14.5%; in data set [15], 54.2%; in [19] it was 21.5%. Moreover, the IC50 in data set [1] turned out to be 2.8 µM; in [2], 1 µM; in data set [3], 0.6 µM. Also, the outcome in data set [7], in data set [8], in data set [11] and in [17] was Active. The “Ratio IC50” value in data set [9], in data set [10] and in data set [18] was 4 in each case. The viability at 1 µM in data set [12] was determined as 86.4%. Besides, the viability at 2.5 µM in data set [13] was determined as 81.3%. Also, the viability at 5 µM in data set [16] is 87.7%.
As for `COC(=O)c1cc2c(cc1OC)[C@@]1(C)CCC[C@](C)(C(=O)OC)[C@@H]1CC2`, the IC50 in data set [1], in data set [2] and in data set [3] was greater than 40 µM in each case.
With `CC(=O)c1cc2c(cc1O)[C@@]1(C)CCC[C@](C)(CO)[C@@H]1CC2`, the IC50 was 9.3 µM in [1], 7.8 µM in [2] and 4.8 µM in [3].
The corresponding values for `C=C(C)c1cc(O)cc2c1CC[C@H]1[C@@](C)(C(=O)OC)CCC[C@]21C` are 26.1 µM, 30.7 µM and 23.7 µM.
The matching figures for `COC(=O)[C@@]1(C)CCC[C@]2(C)c3cc(O)cc(C(C)C)c3CC[C@@H]12`: 28.8 µM, 30.5 µM and 18.6 µM.
In the case of `COC(=O)[C@@]1(C)CCC[C@]2(C)C3=C(CC[C@@H]12)C(C(C)C)=CC(=O)C3=O`, the results for the Activity in [20], in data set [21] and in data set [19] were 25%, “Toxic” and 43.8%, respectively. Besides, the IC50 was 1.1 µM in data set [1], 11.4 µM in [2] and 6.8 µM in [3]. Further, in data set [12], the viability at 1 µM amounted to 69.2%. Further, in [13], the viability at 2.5 µM stood at 64.7%. Also, the viability at 5 µM in [16] was determined as 58.3%.
Take `COC(=O)c1cc(O)cc2c1CC[C@H]1[C@@](C)(C(=O)OC)CCC[C@]21C`: the IC50 in data set [1], in data set [2] and in data set [3] was greater than 40 µM each time.
`O=c1[nH]cc(F)c(=O)[nH]1` [FLUOROURACIL]: the IC50 in data set [1] was determined as 7.8 µM; in [2], 3.4 µM; in data set [3] it was 7.1 µM.
